ChEMBL document CHEMBL4396949, “Anti-cancer potential of novel glycosylated 1,4-substituted triazolylchalcone derivatives” (Bioorg Med Chem Lett, 2019)
Calls of active or inactive are those of the source. No cut-off for these calls is given here.

Tests used:
MCF7 [1] = test: Induction of DNA fragmentation in human MCF7 cells assessed as apoptotic cells at 40 to 60 uM incubated for 12 hrs by DAPI staining based fluorescence microscopic method; format: functional, cell-based
How it was run: (§1)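 Nuclear morphology by DAPI staining and fluorescence microscopy; apoptotic (fragmented, polynuclear) nuclei counted and expressed as percent apoptotic cells versus untreated control; H2O2 positive control.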

MCF7 [2] = test: Antiproliferative activity against human MCF7 cells incubated for 24 hrs by MTT assay; format: functional; conditions: MCF7, 24 h, read-out: LD50 (the source's name)
How it was run: (§2)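 Cells exposed to compounds at […]; viability read by MTT assay. LD50 derived from concentration-response. MDA-MB-468: triple-negative (ER-, PR-, HER2-) breast cancer. MCF-7: ER+, PR+, HER2- breast cancer. WI-38: non-cancerous lung fibroblasts. Selectivity index taken as WI-38 LD50 divided by cancer-cell LD50.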

MCF7 [3] = test: Disruption of mitochondrial membrane potential in human MCF7 cells assessed as shift of fluorescence from red to green by JC1 staining based fluorescent microscopic method; format: functional, cell-based
How it was run: (§3)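 JC-1 staining with fluorescence imaging; mitochondrial permeability transition read as a red-to-green shift (fall in red/green ratio), quantified from images; H2O2 as positive control.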

MDA-MB-468 [4] = test: Induction of apoptosis in human MDA-MB-468 cells assessed as decrease in bcl2 protein expression at 40 to 60 uM by Western blot analysis; format: functional, cell-based
MCF7 [5] = test: Induction of mitochondrial ROS production in human MCF7 cells at 40 to 60 uM incubated for 24 hrs by MitoSox red dye based fluorescence microscopic method; format: functional, cell-based
How it was run: (§4)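 MitoSOX Red, a live-cell mitochondria-targeted superoxide probe, after exposure to 40 and 60 µM; read by fluorescence microscopy and spectrophotometric fluorescence intensity; H2O2 positive control.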

MDA-MB-468 [6] = test: Induction of apoptosis in human MDA-MB-468 cells assessed as increase in cleaved caspase-3 protein expression at 40 to 60 uM by Western blot analysis; format: functional, cell-based
MDA-MB-468 [7] = test: Disruption of mitochondrial membrane potential in human MDA-MB-468 cells assessed as shift of fluorescence from red to green by JC1 staining based fluorescent microscopic method; format: functional, cell-based; how it was run: as §3
MCF7 [8] = test: Induction of cell cycle arrest in human MCF7 cells assessed as increase in accumulation at sub G1 phase at 60 uM by PI staining based FACS analysis relative to control; format: functional
How it was run: (§5)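 Cells exposed to 20, 40 and 60 µM; cell cycle distribution by FACS, with sub-G1 population quantified as a measure of apoptosis.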

MDA-MB-468 [9] = test: Induction of mitochondrial ROS production in human MDA-MB-468 cells at 40 to 60 uM incubated for 24 hrs by MitoSox red dye based fluorescence microscopic method; format: functional, cell-based; how it was run: as §4
MCF7 [10] = test: Induction of DNA fragmentation in human MCF7 cells assessed as apoptotic cells at 60 uM incubated for 12 hrs by DAPI staining based fluorescence microscopic method relative to control; format: functional; how it was run: as §1
MDA-MB-468 [11] = test: Induction of cell cycle arrest in human MDA-MB-468 cells assessed as increase in accumulation at sub G1 phase at 60 uM by PI staining based FACS analysis relative to control; format: functional; how it was run: as §5
MCF7 [12] = test: Induction of ROS production in human MCF7 cells assessed as increase in green intensity incubated for 12 hrs by DCFDA staining based microscopic analysis; format: functional, cell-based
How it was run: (§6)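 Cells exposed to 0, 20, 40 and 60 µM for 12 h, then loaded with DCFDA (100 µM) for 30 min; green fluorescence assessed by microscopy with image quantitation, plus spectrophotometric fluorescence intensity; H2O2 positive control.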

[13] = Antiproliferative activity against human WI38 cells incubated for 24 hrs by MTT assay; format: cell-based, WI-38; conditions: read-out: LD50; how it was run: as §2
MDA-MB-468 [14] = test: Induction of apoptosis in human MDA-MB-468 cells assessed as increase in apoptotic cells incubated for 24 hrs by annexin V-FITC and PI staining based flow cytometric analysis; format: functional, cell-based
How it was run: (§7)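 Cells treated at 0, 20, 40 and 60 µM for 24 h, stained with Annexin V-FITC/PI and analysed by flow cytometry; apoptotic cell percentage quantified from dot plots.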

MCF7 [15] = test: Induction of apoptosis in human MCF7 cells assessed as increase in apoptotic cells incubated for 24 hrs by annexin V-FITC and PI staining based flow cytometric analysis; format: functional, cell-based; how it was run: as §7
MDA-MB-468 [16] = test: Antiproliferative activity against human MDA-MB-468 cells incubated for 24 hrs by MTT assay; format: functional; conditions: MDA-MB-468, 24 h, read-out: LD50 (the source's name); how it was run: as §2
MDA-MB-468 [17] = test: Induction of DNA fragmentation in human MDA-MB-468 cells assessed as formation of polynuclear fragmentation at 40 to 60 uM incubated for 12 hrs by DAPI staining based fluorescence microscopic method; format: functional, cell-based; how it was run: as §1
MDA-MB-468 [18] = test: Induction of ROS production in human MDA-MB-468 cells assessed as increase in green intensity incubated for 12 hrs by DCFDA staining based microscopic analysis; format: functional, cell-based; how it was run: as §6
MCF7 [19] = test: Induction of DNA fragmentation in human MCF7 cells assessed as formation of polynuclear fragmentation at 40 to 60 uM incubated for 12 hrs by DAPI staining based fluorescence microscopic method; format: functional, cell-based; how it was run: as §1
MCF7 [20] = test: Induction of apoptosis in human MCF7 cells assessed as increase in apoptotic cells at 60 uM incubated for 24 hrs by annexin V-FITC and PI staining based flow cytometric analysis relative to control; format: functional; how it was run: as §7
MDA-MB-468 [21] = test: Induction of apoptosis in human MDA-MB-468 cells assessed as increase in apoptotic cells at 60 uM incubated for 24 hrs by annexin V-FITC and PI staining based flow cytometric analysis relative to control; format: functional; how it was run: as §7
[22] = Selectivity index, ratio of LD50 for human WI38 cells to LD50 for human MCF7 cells; format: toxicity; conditions: WI38 cells and MCF7 cells, read-out: Selectivity Index
How it was run: (§8)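 MTT cytotoxicity after exposure to […] in MDA-MB-468, MCF-7 and WI-38 fibroblasts; LD50 determined per line; selectivity index calculated as WI-38 LD50 divided by cancer-cell LD50.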

MDA-MB-468 [23] = test: Induction of DNA fragmentation in human MDA-MB-468 cells assessed as apoptotic cells at 40 to 60 uM incubated for 12 hrs by DAPI staining based fluorescence microscopic method; format: functional, cell-based; how it was run: as §1
WI-38 = test: Induction of apoptosis in human WI38 cells at 20 to 60 uM incubated for 24 hrs by annexin V-FITC and PI staining based flow cytometric analysis; format: cell-based; conditions: wi-38, 24 h; how it was run: as §7
MDA-MB-468 [24] = test: Induction of DNA fragmentation in human MDA-MB-468 cells assessed as apoptotic cells at 60 uM incubated for 12 hrs by DAPI staining based fluorescence microscopic method relative to control; format: functional; how it was run: as §1
[25] = Selectivity index, ratio of LD50 for human WI38 cells to LD50 for human MDA-MB-468 cells; format: toxicity; conditions: WI38 cells and MDA-MB-468 cells, read-out: Selectivity Index; how it was run: as §8
MDA-MB-468 [26] = test: Induction of apoptosis in human MDA-MB-468 cells assessed as increase in bax protein expression at 40 to 60 uM by Western blot analysis; format: functional, cell-based

CN(C)c1ccc(/C=C/C(=O)c2ccc(OCc3cn([C@@H]4O[C@H](CO)[C@@H](O)[C@H](O)[C@H]4O)nn3)cc2)cc1
Activity (MCF7 [1]): Active
CC50 (MCF7 [2]): 31 µM
Activity (MCF7 [3]): Dose-dependent effect
Activity (MDA-MB-468 [4]): Active
Activity (MCF7 [5]): Active
Activity (MDA-MB-468 [6]): Active
Activity (MDA-MB-468 [7]): Dose-dependent effect
Activity (MCF7 [8]): 67%
Activity (MDA-MB-468 [9]): Active
Activity (MCF7 [10]): 78%
Activity (MDA-MB-468 [11]): 62%
Activity (MCF7 [12]): Dose-dependent effect
CC50 at 24 h [13]: 59 µM
Activity (MDA-MB-468 [14]): Dose-dependent effect
Activity (MCF7 [15]): Dose-dependent effect
CC50 (MDA-MB-468 [16]): 28 µM
Activity (MDA-MB-468 [17]): Active
Activity (MDA-MB-468 [18]): Dose-dependent effect
Activity (MCF7 [19]): Active
Activity (MCF7 [20]): 63%
Activity (MDA-MB-468 [21]): 60%
selectivity ratio [22]: 1.9
Activity (MDA-MB-468 [23]): Active
Activity (WI-38): Non-Toxic
Activity (MDA-MB-468 [24]): 72%
selectivity ratio [25]: 2.11
Activity (MDA-MB-468 [26]): Active
